Experimental findings from ChEMBL document CHEMBL1649452, “The chromosomal toxin gene yafQ is a determinant of multidrug tolerance for Escherichia coli growing in a biofilm” (2009) are described below.

SMILES strings stand for the structures. In brackets after ≈: the same amount, converted by molar mass. Activity calls are given as the source filed them.

The subject of experiment [1] is Escherichia coli. As to the kind of experiment: Bactericidal activity against yafQ gene-deficient Escherichia coli K-12 BW25113 biofilm assessed as log reduction of viable cells after 24 hrs relative to wild-type Escherichia coli K-12 BW25113. It counts as functional. A digest of the protocol:
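Biofilms grown 24 h at 37°C, 125 rpm, 95% humidity on Calgary device pegs from ~1.0 × 10^7 CFU/ml inoculum (1.0 McFarland diluted 30-fold). After a saline rinse, biofilms went into twofold antibiotic dilutions, were rinsed twice, and sonicated 5 min in LB with 1% Tween 20. Survivors were counted on LB agar after ≥24 h at 37°C. Mean log killing compared with wild type; significance required ≥50-fold difference and non-overlapping SDs.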

Experiment [2] has as its system Escherichia coli. As to the kind of experiment: Bactericidal activity against Escherichia coli K-12 BW25113 stationary-phase planktonic cell assessed as log reduction of viable cells after 24 hrs. The experiment is classed as functional, organism-based. A digest of the protocol: (§1)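 Stationary-phase planktonic cells from LB grown 18–20 h at 225 rpm, 37°C, then pelleted and resuspended at 2× concentration in fresh medium. 100 μl cells added to 100 μl of 2× twofold antibiotic dilutions. Starting counts by viable plating. Recovery, dilution and counting as for biofilms (LB + 1% Tween 20, LB agar ≥24 h at 37°C); mean log killing calculated.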

Experiment [3] has as its system Escherichia coli. As to the kind of experiment: Antimicrobial activity against yafQ gene-deficient Escherichia coli K-12 BW25113 by broth microdilution method. The experiment is classed as functional. In short, it runs like this: (§2)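 Broth microdilution MIC per CLSI protocol; wild-type and ΔyafQ strains from Keio collection, stored at −70°C in LB with 8% DMSO, cultured on LB agar at 37°C.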

Experiment [4] concerns Escherichia coli. Put plainly: Antimicrobial activity against Escherichia coli K-12 BW25113 by broth microdilution method. The experiment is classed as functional. In short, it runs like this: as §2
Background: Dilution methods test growth across graded concentrations, often in twofold steps.

In experiment [5] the test system is Escherichia coli. Put plainly: Effect on survival of Escherichia coli K-12 BW25113 biofilm harboring pCA24N ptac::yafQ plasmid assessed as increase in cell survival after 24 hrs pretreated with 5 uM of IPTG for 4 hrs relative to wild-type Escherichia coli K-12 […]. The experiment is classed as functional. In short, it runs like this: (§3)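 Biofilms grown 24 h at 37°C, 125 rpm, 95% humidity on Calgary device pegs from ~1.0 × 10^7 CFU/ml inoculum. Strain carries IPTG-inducible pCA24N vector, grown with 30 μg/ml chloramphenicol. Biofilms were rinsed, then induced 4 h at 37°C, 125 rpm in LB with chloramphenicol and 5 μM IPTG before twofold antibiotic dilutions. Survivors were recovered by sonication in LB plus 1% Tween 20 and plated; mean log killing calculated.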

In experiment [6] the test system is Escherichia coli. Put plainly: Bactericidal activity against yafQ gene-deficient Escherichia coli K-12 BW25113 stationary-phase planktonic cell assessed as log reduction of viable cells after 24 hrs. The experiment is classed as functional, organism-based. In short, it runs like this: as §1
Experiment [7] concerns Escherichia coli. Put plainly: Bactericidal activity against Escherichia coli K-12 BW25113 biofilm harboring pCA24N ptac::yafQ plasmid assessed as log reduction of viable cells after 24 hrs pretreated with 5 uM of IPTG for 4 hrs. The experiment is classed as functional, organism-based. A digest of the protocol:
as §3

The subject of experiment [8] is Escherichia coli. As to the kind of experiment: Bactericidal activity against yafQ gene-deficient Escherichia coli K-12 BW25113 biofilm assessed as log reduction of viable cells after 24 hrs. The experiment is classed as functional, organism-based. In short, it runs like this:
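Biofilms grown on the 96-peg polystyrene lid of a Calgary biofilm device. Inoculum was a 1.0 McFarland suspension diluted 30-fold in growth medium (~1.0 × 10^7 CFU/ml). Grown 24 h at 37°C, 125 rpm, 95% humidity, then saline-rinsed and exposed to twofold antibiotic dilutions. Rinsed twice, sonicated 5 min in LB + 1% Tween 20, plated on LB agar ≥24 h at 37°C. Mean log killing taken from viable counts.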

The MIC is the smallest concentration in the dilution series that meets the test's criterion for growth inhibition. Consider `NC[C@H]1O[C@H](O[C@H]2[C@H](O)[C@@H](O[C@H]3O[C@H](CO)[C@@H](O)[C@H](N)[C@H]3O)[C@H](N)C[C@@H]2N)[C@H](N)C[C@@H]1O` [TOBRAMYCIN], for which, in the experiment on Escherichia coli [1], the FC came to 760. The outcome with Escherichia coli [2] and in the experiment on Escherichia coli [6] was Active. Further, the minimal inhibitory concentration (MIC) against Escherichia coli [3] worked out at 2 µg/mL (≈ 4.28 µM); with Escherichia coli [4], 1.5 µg/mL (≈ 3.21 µM). The “fold change (FC)” value in the experiment with Escherichia coli [5] is reported as 3300. Besides, in the experiment on Escherichia coli [7], the result was inactive.
As to `Cc1nnc(SCC2=C(C(=O)O)N3C(=O)[C@@H](NC(=O)Cn4cnnn4)[C@H]3SC2)s1` [CEFAZOLIN], the FC in the experiment on Escherichia coli [1] was 2400. In addition, the outcome with Escherichia coli [2] and with Escherichia coli [6] was Active. For the same compound, the MIC against Escherichia coli [3] and in the experiment with Escherichia coli [4] was 4 µg/mL (≈ 8.8 µM) in each case. Besides, the “fold change (FC)” value in the experiment with Escherichia coli [5] is given as 10000. Besides, in the experiment on Escherichia coli [7], the result was inactive.
As for `CO[C@H]1/C=C/O[C@@]2(C)Oc3c(C)c(O)c4c(O)c(c(/C=N/N5CCN(C)CC5)c(O)c4c3C2=O)NC(=O)/C(C)=C\C=C\[C@H](C)[C@H](O)[C@@H](C)[C@@H](O)[C@@H](C)[C@H](OC(C)=O)[C@@H]1C` [RIFAMPIN], the minimal inhibitory concentration (MIC) against Escherichia coli [3] and against Escherichia coli [4] was 16 µg/mL (≈ 19.4 µM) in each case. Also, the outcome in the experiment on Escherichia coli [8] and in the experiment on Escherichia coli [7] was Active.
In the case of `C[C@H]1c2cccc(O)c2C(=O)C2=C(O)[C@]3(O)C(=O)C(C(N)=O)=C(O)[C@@H](N(C)C)[C@@H]3[C@@H](O)[C@@H]21.O` [DOXYCYCLINE], the minimum inhibitory concentration (MIC) with Escherichia coli [3] turned out to be 3 µg/mL; against Escherichia coli [4] it was 4 µg/mL. The outcome in the experiment with Escherichia coli [8] and in the experiment with Escherichia coli [7] was Active.
